Data reported in ChEMBL document CHEMBL2396649, “Synthesis and antibacterial activity of novel phosphonium salts on the basis of pyridoxine” (Bioorg Med Chem, 2013).
In brackets after ≈: the same amount, converted by molar mass. Activity calls are given as the source filed them. No cut-off for these calls is given here.

Assays:
[1] = system: Staphylococcus aureus; experiment: Antibacterial activity against Staphylococcus aureus 25923 assessed as decrease in zeta potential of plasmid DNA at 0.1 mg/ml after 1 hr by light scatterning method (reference value: -50.7 +/- 1 mV); type: functional
[2] = system: Staphylococcus aureus; experiment: Antibacterial activity against Staphylococcus aureus 25923 assessed as decrease in zeta potential of plasmid DNA at 0.01 mg/ml after 1 hr by light scatterning method (reference value: -50.7 +/- 1 mV); type: functional
[3] = system: Staphylococcus aureus; experiment: Antibacterial activity against Staphylococcus aureus 25923 assessed as increase in polydispersity index of plasmid DNA at 0.1 mg/ml after 1 hr by light scatterning method (reference value: 0.425 no unit); type: functional
[4] = system: Staphylococcus aureus; experiment: Antibacterial activity against Staphylococcus aureus 25923 assessed as increase in polydispersity index of plasmid DNA at 0.01 mg/ml after 1 hr by light scatterning method (reference value: 0.425 no unit); type: functional
[5] = system: Staphylococcus aureus; experiment: Antibacterial activity against Staphylococcus aureus 25923 assessed as increase in hydrodynamic diameter of plasmid DNA at 0.1 mg/ml after 1 hr by light scatterning method (reference value: 360.7 +/- 18 nm); type: functional
[6] = system: Staphylococcus aureus; experiment: Antibacterial activity against Staphylococcus aureus 25923 assessed as increase in hydrodynamic diameter of plasmid DNA at 0.01 mg/ml after 1 hr by light scatterning method (reference value: 360.7 +/- 18 nm); type: functional
[7] = system: Staphylococcus aureus; experiment: Antibacterial activity against Staphylococcus aureus 25923 assessed as DNA migration out of cells at 10 ug/ml after 1 hr by SYBR green staining-based fluorescent microscopic analysis; type: functional, organism-based
Procedure, shortened: (§1)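 S. aureus 25923 pre-grown on blood agar at 37 °C, cultured overnight in Müller-Hinton broth (pH 7.3), pelleted and resuspended in PBS. After treatment, cells centrifuged 3000 g 15 min, washed twice in PBS, embedded in agarose microgels, lysed, stained with SYBR Green I and imaged by fluorescence microscopy.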

[8] = system: Staphylococcus aureus; experiment: Antibacterial activity against Staphylococcus aureus 25923 assessed as DNA fragmentation at 10 ug/ml after 1 hr by SYBR green staining-based fluorescent microscopic analysis; type: functional, organism-based; procedure, shortened: as §1
[9] = Cytotoxicity against human skin fibroblasts after 72 hrs by MTT assay; parameters: species or system Skin fibroblast
Procedure, shortened: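 Human skin fibroblasts seeded at 3000 cells/well, attached overnight, then exposed to salt solutions (1 µg/ml–1 mg/ml) for 72 h at 37 °C, 5% CO₂. Cells washed with fresh medium and subjected to MTT assay; reduced product read at 550 nm. CC50 derived.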

[10] = system: Proteus; experiment: Antibacterial activity against Proteus spp. assessed as growth inhibition after 18 to 24 hrs; type: functional
Procedure, shortened: (§2)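 Clinical isolates from a regional epidemiology institute. Broth microdilution: inoculum 5 × 10⁵ CFU/ml in Müller-Hinton broth (pH 7.3) with serial concentrations of salts, incubated at 35 °C for 18–24 h. MIC taken as lowest concentration with no detectable bacterial growth.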

[11] = system: Klebsiella pneumoniae; experiment: Antibacterial activity against Klebsiella pneumoniae assessed as growth inhibition after 18 to 24 hrs; type: functional; procedure, shortened: as §2
[12] = system: Staphylococcus epidermidis; experiment: Antibacterial activity against Staphylococcus epidermidis assessed as growth inhibition after 18 to 24 hrs; type: functional; procedure, shortened: as §2
[13] = system: Staphylococcus aureus; experiment: Antibacterial activity against Staphylococcus aureus assessed as growth inhibition after 18 to 24 hrs; type: functional; procedure, shortened: as §2
[14] = system: Staphylococcus aureus; experiment: Antibacterial activity against Staphylococcus aureus 25923 assessed as partial DNA fragmentation at 0.01 to 10 mg/ml after 1 hr by agarose gel electrophoresis method

SMILES	MIC [10] [µg/mL]	MIC [11] [µg/mL]	MIC [12] [µg/mL]	MIC [13] [µg/mL]	also measured
Cc1nc(C[P+](c2ccccc2)(c2ccccc2)c2ccccc2)c(C[P+](c2ccccc2)(c2ccccc2)c2ccccc2)c2c1OC(C)(C)OC2.[Cl-].[Cl-]	> 1000	> 1000	5	5	Activity [1]: -35.2 mV; Activity [2]: -46.6 mV; Activity [3]: 0.844; Activity [4]: 0.717; Activity [5]: 452.3 nm; Activity [6]: 500.9 nm; Activity [7]: Active; Activity [8]: Active; CC50 at 72 h [9]: 160 µg/mL; Activity [14]: Active
Cc1nc(C[P+](c2ccccc2)(c2ccccc2)c2ccccc2)c(C[P+](c2ccccc2)(c2ccccc2)c2ccccc2)c(CO)c1O	> 1000	> 1000	1000	1000	–
CC(=O)Oc1c(C)nc(C[P+](c2ccccc2)(c2ccccc2)c2ccccc2)c2c1COC(C)(C)OC2.[Cl-]	> 1000	> 1000	100	100	–
Cc1ncc(C[P+](c2ccccc2)(c2ccccc2)c2ccccc2)c(CO)c1O.Cl.[Cl-]	> 1000	> 1000	1000	1000	–
CN[C@H](CC(C)C)C(=O)N[C@H]1C(=O)N[C@@H](CC(N)=O)C(=O)N[C@H]2C(=O)N[C@H]3C(=O)N[C@H](C(=O)N[C@H](C(=O)O)c4cc(O)cc(O)c4-c4cc3ccc4O)[C@H](O)c3ccc(c(Cl)c3)Oc3cc2cc(c3O[C@@H]2O[C@H](CO)[C@@H](O)[C@H](O)[C@H]2O[C@H]2C[C@](C)(N)[C@H](O)[C@H](C)O2)Oc2ccc(cc2Cl)[C@H]1O [VANCOMYCIN]	> 1000	> 1000	2.5 (≈ 1.73 µM)	2.5 (≈ 1.73 µM)	–
CC1(C)OCc2c(C[P+](c3ccccc3)(c3ccccc3)c3ccccc3)c(C[P+](c3ccccc3)(c3ccccc3)c3ccccc3)nc(C[P+](c3ccccc3)(c3ccccc3)c3ccccc3)c2O1.[Cl-].[Cl-].[Cl-]	> 1000	> 1000	50	50	–
Cc1ncc(C[P+](c2ccccc2)(c2ccccc2)c2ccccc2)c2c1OC(C)(C)OC2.[Cl-]	> 1000	> 1000	1000	1000	–
CC1(C)OCc2c(CO)c(CO)nc(C[P+](c3ccccc3)(c3ccccc3)c3ccccc3)c2O1.[Cl-]	> 1000	> 1000	> 1000	> 1000	–
Cl.OCc1c(O)c(C[P+](c2ccccc2)(c2ccccc2)c2ccccc2)nc(C[P+](c2ccccc2)(c2ccccc2)c2ccccc2)c1C[P+](c1ccccc1)(c1ccccc1)c1ccccc1.[Cl-].[Cl-].[Cl-]	> 1000	> 1000	500	500	–
Cl.OCc1nc(C[P+](c2ccccc2)(c2ccccc2)c2ccccc2)c(O)c(CO)c1CO.[Cl-]	> 1000	> 1000	> 1000	> 1000	–
CC1(C)OCc2c(C[P+](c3ccccc3)(c3ccccc3)c3ccccc3)cnc(C[P+](c3ccccc3)(c3ccccc3)c3ccccc3)c2O1.[Cl-].[Cl-]	> 1000	> 1000	50	62.5	–
Cl.OCc1c(C[P+](c2ccccc2)(c2ccccc2)c2ccccc2)cnc(C[P+](c2ccccc2)(c2ccccc2)c2ccccc2)c1O.[Cl-].[Cl-]	> 1000	> 1000	250	250	–
Cc1nc(CO)c(C[P+](c2ccccc2)(c2ccccc2)c2ccccc2)c(CO)c1O.Cl.[Cl-]	> 1000	> 1000	1000	1000	–
Cc1nc(C[P+](c2ccccc2)(c2ccccc2)c2ccccc2)c(CO)c(CO)c1O.Cl.[Cl-]	> 1000	> 1000	1000	1000	–
